Screens deposited in PubChem BioAssay by several laboratories.
Sampled rows, rich in hits. Any-hit rate of the full collection: about 1.9%.
Runt-CBFb FRET: inhibitors of RUNX1 Runt–CBFb binding, primary screen, biochemical, FRET, Cerulean-Runt, Venus-CBFb, uHTS. Runt-related transcription factor 1 (Homo sapiens) + Core-binding factor subunit beta …. Cerulean-Runt/Venus-CBFb FRET ratio 530/480, 1 h. inhibition, % at 20 µM. 220,000 compounds, 0.46% hits. AID 1496, 2009;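 active means inhibition over about 50% at 20 µM in the single-dose screen, limit read from the data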
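Measured by: fluorescence energy transfer, 422 nm excitation, 530/480 nm emission; test system: Cerulean-tagged RUNX1 Runt domain (FRET donor) fusion protein; buffer or medium: Tris pH 7.5 buffer with BSA; compound: one dose, 20 µM compound, 1% DMSO; times: two 1 h room-temperature incubations shielded from light; benchmarks: unlabeled CBFb 5 µM, positive control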
Hck-Nef inh: inhibitors of Nef-activated human Hck kinase, primary screen, biochemical, Z-Lyte FRET, 384-well, Hck-YEEI. Tyrosine-protein kinase HCK (Homo sapiens), P08631. Recombinant Hck-YEEI plus Nef, Z-Lyte FRET kinase assay. inhibition, % at 20 µM. 220,000 compounds, 0.68% hits;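 active means Hck-Nef kinase inhibition above about 50%, limit read from the data; inactive means inhibition below that limit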
Target sequence (P08631 whole entry, looked up): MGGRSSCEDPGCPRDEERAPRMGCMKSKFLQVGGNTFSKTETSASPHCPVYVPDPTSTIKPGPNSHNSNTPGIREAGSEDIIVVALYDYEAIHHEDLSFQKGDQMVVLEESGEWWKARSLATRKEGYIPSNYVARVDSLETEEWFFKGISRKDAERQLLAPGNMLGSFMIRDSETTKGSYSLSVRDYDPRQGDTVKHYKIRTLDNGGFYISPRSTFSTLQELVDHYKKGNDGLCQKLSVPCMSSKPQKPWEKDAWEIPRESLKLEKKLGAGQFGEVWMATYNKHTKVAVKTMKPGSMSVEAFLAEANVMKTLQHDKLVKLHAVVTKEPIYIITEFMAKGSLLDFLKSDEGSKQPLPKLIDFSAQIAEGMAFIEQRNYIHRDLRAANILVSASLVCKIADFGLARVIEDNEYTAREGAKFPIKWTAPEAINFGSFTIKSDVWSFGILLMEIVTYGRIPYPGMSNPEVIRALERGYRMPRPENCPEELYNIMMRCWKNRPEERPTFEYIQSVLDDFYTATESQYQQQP
RanGTP-Imp inh: inhibitors of RanGTP-importin-beta interaction, primary screen, biochemical, FRET, CFP-Ran, YFP-importin-beta, homogeneous; inhibition, % (no concentration beside the values); 300,000 compounds, 1.1% hits; Ran GTPase (GTP-bound) - importin-beta complex; cell-free CFP-Ran/YFP-importin-beta FRET ratio;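 active means more than half of the replicate wells show a fall in the fluorescence ratio signal beyond about 16%, limit read from the data, passing the limit was not always enough; inconclusive means exactly half of the replicate wells pass the set limit; inactive means fewer than half of replicates pass the limit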
Runt-SMMHC FRET: inhibitors of RUNX1 Runt–CBFb-SMMHC binding, primary screen, biochemical, FRET, Cerulean-Runt, Venus-CBFb-SMMHC, uHTS. Cerulean-Runt/Venus-CBFb-SMMHC FRET ratio 530/480, 1 h. inhibition, % at 20 µM. Runt-related transcription factor 1 (Homo sapiens) + Core-binding factor subunit beta …. 220,000 compounds, 0.74% hits;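 active means mean inhibition across duplicate retests at 20 µM reaching about 50%, limit read from the data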;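 further: inhibitors lower the FRET ratio by blocking Runt binding to CBFb-SMMHC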
Hck Nef conf: retest of Hck:Nef kinase inhibitor hits, confirmation, biochemical, Z-Lyte FRET, 384-well, p-Tyr peptide counterscreen; shares compounds with Hck-Nef inh; Recombinant Hck-YEEI:Nef, Z-Lyte FRET kinase assay; calls only at 10 µM; 1,300 compounds, 28% hits;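 active means average inhibition of at least 50%, with Z-scores no higher than 3 in both the phospho-tyrosine peptide and fluorescence counterscreens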
Large screens that a line does not name were inactive (follow-up assays come after a bar, where shown).

O=S(=O)(Nc1ncccn1)c1ccc(-n2cnnn2)cc1	RanGTP-Imp inh inconclusive
CCOC(=O)c1cc2c(=O)n3ccccc3nc2n(CC(C)C)c1=NC(=O)c1ccco1	Hck-Nef inh 105, RanGTP-Imp inh 141, Runt-SMMHC FRET 60 | Hck Nef conf inactive
N#Cc1c(N)n(CCc2ccc(F)cc2)c2nc3ccccc3nc12	Runt-CBFb FRET 93.3, RanGTP-Imp inh 44.4, Runt-SMMHC FRET 77.1
Cn1cnc([N+](=O)[O-])c1Sc1ncccc1N	none
Cc1ccc(NNc2c(C)nc3ccccc3nc2=O)cc1	Hck-Nef inh 149 | Hck Nef conf inactive
Cc1ccc([N+](=O)[O-])cc1N=Nc1c(-c2ccc([N+](=O)[O-])cc2)[nH]n(C(N)=S)c1=O	Hck-Nef inh 82 | Hck Nef conf active
Cc1cc(C)n2nc(C(=O)OCC(=O)c3cc(C)n(CC4CCCO4)c3C)nc2n1 (stereo unspecified)	none
Cc1ccc(-n2nc(-c3cccnc3)cc2C(=O)N2CCOCC2)c(C)c1	none
Cc1cc(/C=N/Nc2ccc([N+](=O)[O-])cn2)c(C)n1-c1ccc(C(=O)O)cc1	Hck-Nef inh 79 | Hck Nef conf inactive
CC(OC(=O)/C=C/c1ccccc1)C(=O)N1CCc2ccccc21 (stereo unspecified)	none (no result: Runt-CBFb FRET, Hck-Nef inh, Runt-SMMHC FRET)
CN(c1ccccc1)S(=O)(=O)c1nnc(NC(=O)c2ccco2)s1	none (no result: Runt-CBFb FRET, Hck-Nef inh, Runt-SMMHC FRET)
CC(=O)c1ccc2c(c1)C1C=CCC1C(C(=O)O)N2 (stereo unspecified)	Hck-Nef inh 74 (no result: RanGTP-Imp inh) | Hck Nef conf active
CC(=O)n1cc([C@H]2C=C(C(=O)NCc3ccccc3)O[C@@H](OCc3ccc(CO)cc3)C2)c2ccccc21	Hck-Nef inh 53 | Hck Nef conf active
CCN(CC)c1ccc(-c2nn3c(-c4n[nH]c5c4CCC5)nnc3s2)cc1	Hck-Nef inh 61 | Hck Nef conf inactive
C1CCC(c2nn3c(-c4n[nH]c5c4CCC5)nnc3s2)CC1	none
COc1cccc(C(=O)Oc2c(Br)cc(Br)cc2/C=N/NC(=O)c2cc(C)[nH]n2)c1	none
Cc1ccc(-n2nc3c(=O)n(C(C)C(=O)NCc4ccc(Cl)cc4)nc(C)c3c2C)cc1 (stereo unspecified)	none (no result: Runt-CBFb FRET, Hck-Nef inh, Runt-SMMHC FRET)
CCOc1ccccc1NC(=O)C(OC(=O)c1ccccc1O)c1ccccc1 (stereo unspecified)	none
COc1cccc(-n2c(C)c3c(OC)cccc(=O)c3c2C)c1	Hck-Nef inh 51 | Hck Nef conf inactive
COc1ccc(OC)c(/C=N/NC(=O)CC(=O)NCc2ccccc2)c1	Hck-Nef inh 56 | Hck Nef conf inactive
CC(=O)Nc1nc(C)c(-c2csc(Nc3cccc([N+](=O)[O-])c3)n2)s1	Hck-Nef inh 51, RanGTP-Imp inh inconclusive | Hck Nef conf inactive
COc1ccc(-n2cccc2/C=C2\C(=N)N3N=C(c4ccco4)SC3=NC2=O)cc1	Hck-Nef inh 93 | Hck Nef conf active
Cc1ccc(C(=O)N2CCCN(c3nc4cc5c(cc4cc3C#N)OCO5)CC2)cc1	RanGTP-Imp inh 113 (no result: Runt-CBFb FRET, Hck-Nef inh, Runt-SMMHC FRET)
COC(=O)C1=C(N)Oc2cc(N(C)C)ccc2C1c1ccccc1OC (stereo unspecified)	RanGTP-Imp inh 24
CCC1(c2ccccc2)NC(=O)N(CC(=O)Nc2ccc(OC)nc2)C1=O (stereo unspecified)	none (no result: Runt-CBFb FRET, Hck-Nef inh, Runt-SMMHC FRET)
COc1cc(NC(=S)Nc2ccccn2)cc(OC)c1OC	Hck-Nef inh 81 | Hck Nef conf active
CN(C)C(CNC(=O)c1cc(S(=O)(=O)N(C)Cc2ccccc2)ccc1Cl)c1ccco1 (stereo unspecified)	none (no result: Runt-CBFb FRET, Hck-Nef inh, Runt-SMMHC FRET)
COCCCn1c(=NC(=O)c2ccccc2)c(C#N)cc2c(=O)n3cccc(C)c3nc21	Hck-Nef inh 82, RanGTP-Imp inh 49, Runt-SMMHC FRET 88 | Hck Nef conf inactive
CCCCC(=O)N(Cc1ccc(F)cc1)C1CCS(=O)(=O)C1 (stereo unspecified)	none
Cc1nc(N2CCCCC2)c2sc(=S)n(C)c2n1	none
O=C(Nc1nc2ccc(S(=O)(=O)N3CCCC3)cc2s1)c1ccccn1	Hck-Nef inh 57 | Hck Nef conf inactive
COc1cccc(Cn2c(N)c(C#N)c3nc4ccccc4nc32)c1OC	none
CC(=O)COc1nc2c(c(-c3ccco3)c1C#N)CCc1ccccc1-2	Hck-Nef inh 56 | Hck Nef conf inactive
COc1ccccc1CNC(=O)c1c(N)n(CCCN2CCOCC2)c2nc3ccccc3nc12	Hck-Nef inh 52, RanGTP-Imp inh 126 | Hck Nef conf inactive
CCN(C(=O)CSc1cc(C)c2cccc(C)c2n1)C1CCS(=O)(=O)C1 (stereo unspecified)	none
Cc1ccccc1NC(=O)c1cn2c(nc3ccccc32)c(C#N)c1C	Runt-SMMHC FRET 81.1
CNC(=S)N/N=C/c1cn(CCOc2cccc(OC)c2)c2ccccc12	none
CCOC(=O)c1ccc(NC(=O)c2nc[nH]c2C(=O)N2CCN(c3ccccc3)CC2)cc1	none
CCc1ccc(C2C(C#N)=C(N)SC(N)=C2C#N)s1	none
CCSc1nnc(NC(=O)c2ccco2)s1	Hck-Nef inh 101 | Hck Nef conf inactive
Cc1ccc(N=Nc2c(C)[nH]n(C(N)=S)c2=O)cc1	none
CCc1nnc(NC(=O)c2sc3nc4c(cc3c2N)CCCCCC4)s1	Runt-SMMHC FRET 61
CCC(=O)N1CCc2cc(S(=O)(=O)N3CCN(c4cc(Cl)ccc4C)CC3)ccc21	none (no result: Runt-CBFb FRET, Hck-Nef inh, Runt-SMMHC FRET)
COc1ccccc1NS(=O)(=O)c1cccc(NC(=O)c2sc3ccccc3c2Cl)c1	Hck-Nef inh 154 | Hck Nef conf inactive
COc1ccc(C(=O)Nc2ccc(O)c3c(=O)cc(-c4cccc(Cl)c4)oc23)cc1	Hck-Nef inh 83 | Hck Nef conf inactive
S=c1[nH]nc(-c2ccco2)n1/N=C/c1c(Cl)cccc1Cl	Hck-Nef inh 61, RanGTP-Imp inh inconclusive | Hck Nef conf inactive
O=C1NC(c2ccccc2O)Nc2ccccc21 (stereo unspecified)	none (no result: Runt-CBFb FRET, Hck-Nef inh, Runt-SMMHC FRET)
CCOC(=O)c1c(NC(=O)C2CCCO2)sc(C(=O)OC(C)(C)C)c1C (stereo unspecified)	Hck-Nef inh 68 | Hck Nef conf inactive
CCC(=O)Nc1nc(C)c(-c2csc(Nc3ccc(C(=O)O)cc3)n2)s1	none (no result: Runt-CBFb FRET, Hck-Nef inh, Runt-SMMHC FRET)
Cc1c(C(=O)Nc2cc(F)ccc2F)sc2nc3n(c(=O)c12)CCCCC3	none (no result: Runt-CBFb FRET, Hck-Nef inh, Runt-SMMHC FRET)
COCCC(=O)N1CCC(Oc2ccc(C(=O)N3CCCCC3CCO)cc2)CC1 (stereo unspecified)	none (no result: Runt-CBFb FRET, Hck-Nef inh, Runt-SMMHC FRET)
CC(C)c1ccc(C2C3CSCC=C3C(C#N)=C(N)C2(C#N)C#N)cc1 (stereo unspecified)	RanGTP-Imp inh 16
O=C(N/N=C/c1ccc(O)cc1)Nc1cccc2nsnc12	Hck-Nef inh 53 | Hck Nef conf inactive
Cc1sc(-n2c(C)cc(C=O)c2C)c(C(=O)O)c1C	none
Cn1c(=O)n(Cc2ccccc2F)c2ccccc21	RanGTP-Imp inh 40
